S100A4 MyoIIA: inhibitors of S100A4-myosin IIA peptide binding, primary screen, biochemical, fluorescence polarization, TAMRA-MyoIIA peptide; Protein S100-A4 (Homo sapiens), P26447; inhibition, % at 10.7 µM; 360,000 compounds, 0.14% hits;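 active = mean inhibition of at least 70% across replicates, with every replicate also reaching that level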
Target sequence (P26447 whole entry, looked up): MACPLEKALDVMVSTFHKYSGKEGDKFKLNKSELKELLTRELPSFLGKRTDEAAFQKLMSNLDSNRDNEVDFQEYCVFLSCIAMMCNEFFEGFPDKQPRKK
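Material: S100A4 monomer protein | Medium: HEPES pH 7.2 with CaCl2, KCl, NaCl, DTT, Triton | Reagent: Labelled myosin peptide probe, 5 nM | Doses: One dose per compound | Times: 5 min incubation before reading | Benchmarks: Neutral control DMSO, positive control TFP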
miR122 inh: miR-122 Renilla sensor signal increase in Huh7, primary screen, miR-122 inhibitor project, cell-based, single point, plate reader | Huh7 miR-122 Renilla luciferase sensor, 48 h; neutral wells = 0, positive control = 100 | activation (reporter increase), % at 12.5 µM | 340,000 compounds, 0.3% hits;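 active = mean replicate activation score at least 90 and every replicate individually at or above 90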;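 note: higher luciferase means less miR-122 activity so hits act as miR-122 inhibitors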
ERAP1 inh: human ERAP1 aminopeptidase inhibitors, primary screen, biochemical, single point, plate reader; Endoplasmic reticulum aminopeptidase 1 (Homo sapiens), Q9NZ08; recombinant ERAP1, Leu-AMC fluorescence, 60 min; inhibition, % at 10.7 µM; 340,000 compounds, 0.15% hits;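 active = mean replicate inhibition of at least 30%, or all replicates individually reaching that 30% level; inactive = mean below 30% and not every replicate reaching it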;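 note: 0% = neutral control wells and 100% = L-leucinethiol positive control wells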
Rtt109 Vps75: inhibitors of C. albicans Rtt109/Vps75 HAT, primary screen, biochemical, ThioGlo CoA-SH fluorescence, plate reader; Histone acetyltransferase RTT109 (Candida albicans (strain SC5314 / ATCC MYA-2876)), …; 330,000 compounds, 0.16% hits; purified Rtt109/Vps75, 4 h; inhibition, % at 34.9 µM;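 active = inhibition of at least 50% in every replicate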
Target sequence (Q5AAJ8 whole entry, looked up): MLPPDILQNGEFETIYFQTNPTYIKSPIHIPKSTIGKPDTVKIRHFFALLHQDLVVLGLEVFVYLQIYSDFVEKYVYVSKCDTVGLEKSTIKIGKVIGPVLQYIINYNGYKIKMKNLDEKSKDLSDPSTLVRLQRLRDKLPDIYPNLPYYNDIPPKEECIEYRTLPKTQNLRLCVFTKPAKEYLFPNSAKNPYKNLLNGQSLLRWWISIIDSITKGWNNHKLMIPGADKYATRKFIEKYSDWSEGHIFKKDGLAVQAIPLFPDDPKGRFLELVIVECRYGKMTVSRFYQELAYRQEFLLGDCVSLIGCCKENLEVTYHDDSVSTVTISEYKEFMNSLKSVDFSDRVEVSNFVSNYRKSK
MLL AF4-AF9 inh: inhibitors of AF4 peptide binding to AF9, primary screen, biochemical, AlphaScreen, biotin-AF4 peptide, FLAG-AF9, single point; AID 651704, 2012; Protein AF-9 (Homo sapiens), P42568; inhibition, % at 10 µM; 350,000 compounds, 0.47% hits;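 active = every replicate reaching a set inhibition limit, whatever the replicate mean, cut at about 25% in these data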;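 note: 0% = plate neutral control median and 100% = total signal loss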
* = called active by the depositor; ? = inconclusive; nt = not tested or not shown; [ ] = dose if it differs, or a comment. The list is not random: actives were taken first. Their share in the collection is about 0.86%.

SMILES	S100A4 MyoIIA	miR122 inh	ERAP1 inh	Rtt109 Vps75	MLL AF4-AF9 inh
CN1[C@@H]2c3ccc(-c4ccccc4)c(=O)n3C[C@H]1[C@H](CO)[C@H]2C(=O)NCCc1ccccc1	2	0[16.7 µM]	1	nt	0
CCN(CC)c1ccc(NC(=O)c2cnccn2)cc1S(=O)(=O)Nc1ccc(OC)cc1	nt	123*	nt	3	nt
COc1cc(OC)c(S(=O)(=O)Nc2ccccc2N2CCCCC2)cc1NC(C)=O	0	7	1	1	-29
C[C@@H]1CN([C@H](C)CO)C(=O)Cc2cc(NC(=O)C3CC3)ccc2O[C@@H]1CN(C)Cc1ccc(-c2ccccc2)cc1	4	-1[16.7 µM]	1	nt	0
COc1ccc(NC(=O)N(C)C[C@H]2Oc3ccc(NC(=O)Cn4cnnn4)cc3CC(=O)N([C@H](C)CO)C[C@@H]2C)cc1	7	3[16.7 µM]	0	nt	-2
Cn1c(=O)c2cc(S(=O)(=O)NCCC(=O)NCCC3=CCCCC3)ccc2n(C)c1=O	2	103*	6	2	-3
Cc1cc(S(=O)(=O)NCC(c2ccccc2)c2ccccc2)ccc1-n1cnnn1	nt	125*	nt	12	nt
COc1cc2nc(Nc3ccc(F)cc3)nc(N)c2cc1OC	-2	nt	-5	7	13
O=c1cc(OCc2ccccc2)cc[nH]1	0	nt	8	3	75*
CCCCCCCCCCOC(=O)Cn1c(COc2ccccc2)[n+](C)c2ccccc21	2	nt	49*	-5	?
Cc1cccc(C)c1OCC(N)C(C)C (stereo unspecified)	-11	1	105*	-4	-17
C[C@@H]1CN([C@H](C)CO)C(=O)c2cc(NS(=O)(=O)c3cccs3)ccc2O[C@@H]1CN(C)S(=O)(=O)c1ccc(Cl)cc1	-3	27[16.7 µM]	0	nt	-3
COc1ccc2c3c([nH]c2c1)[C@@H](CO)N(C(=O)Nc1ccc(F)cc1)CC31CN(Cc2ccccc2OC)C1	nt	nt	nt	nt	51*
CC[n+]1ccccc1/C=C/c1ccc(N(C)C)cc1	-75	-39	12	19	4
C[C@H](NC(=O)C[C@H]1CC[C@@H]2[C@H](COC[C@H](O)CN2C)O1)c1ccccc1	-3	5[16.7 µM]	1	nt	-3
COc1ccc(C)cc1S(=O)(=O)NCc1ccccn1	1	28	0	nt	-1
CC(=O)OCn1ncc(N2CCOCC2)c(Br)c1=O	5	-6	-1	1	42*
COc1ccc(/C=C/C(=O)c2ccc(OC)cc2OC)cc1	-1	56	0	2	11
CN1C(=O)c2cc(NC(=O)C3CC3)ccc2OC[C@@H]2O[C@@H](CC(=O)NCc3ccccc3F)CC[C@@H]21	-3	nt	0	nt	-6
CN(C)CCCNC(=S)NCC(c1ccc(Cl)cc1Cl)c1c[nH]c2ccccc12 (stereo unspecified)	-1	-4	-2	23	35*
O=C(CCl)Nc1cc(-c2ccccc2)nn1-c1ccccc1	nt	-14	nt	3	nt
CCCC(=O)Nc1ccc2c(c1)OC[C@H](C)N(C(=O)c1ccncc1)C[C@@H](C)[C@@H](OC)CN(C)C2=O	3	1[16.7 µM]	-2	nt	-1
Cc1noc(C)c1S(=O)(=O)Nc1ccc2c(c1)C(=O)N([C@@H](C)CO)C[C@@H](C)[C@H](CN(C)Cc1ccccc1)O2	-13	7[16.7 µM]	1	nt	1
COc1cc(/C=N/N2CCN(c3ccccc3)CC2)cc(OC)c1OC(C)=O	0	-1	1	5	26*
C[C@H](NC(=O)C[C@@H]1C[C@H]2c3cc(NS(C)(=O)=O)ccc3O[C@H]2[C@H](CO)O1)c1ccccc1	1	3[16.7 µM]	-2	nt	-2
SMILES	S100A4 MyoIIA	miR122 inh	ERAP1 inh	Rtt109 Vps75	MLL AF4-AF9 inh
O=C(C[C@H]1CC[C@H]2[C@@H](COC[C@H](O)CN2Cc2ccccc2F)O1)N[C@@H]1CCN(Cc2ccccc2)C1	10	0[16.7 µM]	0	nt	11
CCCNC(=O)N1CC2(CN(CC3CCCCC3)C2)c2c(n(C)c3cc(OC)ccc23)[C@H]1CO	8	nt	-6	nt	?
COc1ccc(CN(C)C[C@@H]2OCCCC[C@H](C)Oc3ccc(NC(=O)Nc4ccc5c(c4)OCO5)cc3C(=O)N([C@H](C)CO)C[C@H]2C)cc1	-3	2[16.7 µM]	-3	nt	25*
C[C@H](CO)N1C[C@H](C)[C@H](CN(C)C(=O)Nc2ccc3c(c2)OCO3)Oc2ccc(NC(=O)CCCCCC(=O)Nc3ccccc3N)cc2C1=O	6	nt	2	nt	0
CCCc1cc(=O)oc2cc(OCc3nn[nH]n3)ccc12	nt	164*	nt	nt	nt
O=C(N[C@H]1C=C[C@H](CC(=O)N2CCc3ccccc3C2)O[C@H]1CO)C1CCOCC1	0	nt	2	nt	-4
O=C1c2cccc(NCCCNCCO)c2C(=O)c2cccc(NCCCNCCO)c21	-32	-4	8	2	32*
O=C(CC(Nc1ccccc1Cl)C(=O)O)c1ccccc1 (stereo unspecified)	3	nt	-3	0	-5
CN(C(=O)c1cc2c(=O)n3ccccc3nc2n1C)C1CCCCC1	-2	0	61*	-412	-6
O=S(=O)(c1cccs1)N1CCCCN2[C@@H](CO)[C@@H](c3ccc(-c4ccccc4)cc3)[C@@H]2C1	-2	-8[16.7 µM]	-2	nt	4
CN(C)CC#Cc1ccc([C@@H]2[C@@H](CO)N3CCCCN(CC4CC4)C[C@@H]23)cc1	-6	1[16.7 µM]	0	nt	26*
CC(=O)N1CC2(C1)[C@H](c1ccc(-c3cccc(F)c3)cc1)[C@@H](CO)N2CC1CCOCC1	11	nt	1	nt	0
C[C@H]1CN([C@@H](C)CO)C(=O)Cc2cc(N(C)C)ccc2O[C@@H]1CN(C)Cc1ccc(Oc2ccccc2)cc1	-1	2[16.7 µM]	-4	nt	26*
COc1cc2nc(NCCCN3CCN(C)CC3)n3nc(-c4ccccc4)nc3c2cc1OC	nt	nt	nt	82*	nt
COc1ccc2ccc3cccc[n+]3c2c1	-3	-12	43*	-8	-2
O=C(NCc1ccccn1)[C@@H]1[C@@H](CO)[C@@H]2Cn3c(ccc(C4=CCCC4)c3=O)[C@H]1N2Cc1cccnc1	11	nt	4	nt	4

Assay outcomes as filed in PubChem.
